Test results taken from ChEMBL document CHEMBL1138348, “A p-[18F]fluoroethoxyphenyl bicyclic nucleoside analogue as a potential positron emission tomography imaging agent for varicella-zoster virus thymidine kinase gene expression” (J Med Chem, 2007).
Each block holds one compound with its values, some of them ahead of it.

Assays:
[1] = biological target: T1, Thymidine kinase, cytosolic (Homo sapiens, UniProt P04183); test: Inhibition of human cytosolic thymidine kinase 1
T1 sequence (P04183 whole entry): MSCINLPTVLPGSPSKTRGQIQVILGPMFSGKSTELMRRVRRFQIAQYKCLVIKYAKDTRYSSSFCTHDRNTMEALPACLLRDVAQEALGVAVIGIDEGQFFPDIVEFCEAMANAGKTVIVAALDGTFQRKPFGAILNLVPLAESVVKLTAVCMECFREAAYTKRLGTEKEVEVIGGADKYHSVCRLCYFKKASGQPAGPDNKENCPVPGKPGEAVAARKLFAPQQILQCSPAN
How it was run: (§1)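 Purified recombinant VZV TK (7.75 ng), HSV-1 TK (226 ng) or human cytosolic TK-1 (455 ng) in 50 mM Tris-HCl pH 8.0, 2.5 mM MgCl2, 10 mM DTT, 2.5 mM ATP, 1 mg/mL BSA, 10 mM NaF, with 1 µM final [CH3-3H]dThd substrate. Incubated 30 min at 37 °C with varied compound concentrations; the reaction was linear over this time. Product bound on DE-81 filters, washed, and counted by liquid scintillation. Result reported as IC50.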

[2] = Inhibition of HSV1 thymidine kinase; design: species or system Human alphaherpesvirus 1; how it was run: as §1
[3] = Inhibition of Varicella zoster virus thymidine kinase; design: species or system Human alphaherpesvirus 3; how it was run: as §1
Kidney [4] = test: Biodistribution in NMRI mouse kidney assessed as radioactivity after 60 mins; assay type: ADME, organism-based; conditions: in vivo, 1 h
How it was run: (§2)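 Male NMRI mice (37–43 g) given 0.1 mL HPLC-purified tracer (diluted in water for injection, EtOH <5%; 37 MBq/mL for 11C tracer, 3.7 MBq/mL for 18F tracer) via tail vein under ketamine/xylazine ip anaesthesia. Decapitation at 2 or 60 min, n=3 per time point. Organs dissected, weighed, gamma counted. Results given as %ID (cpm organ/total cpm recovered) or SUV. Blood mass taken as 7% of body mass. Mean ± SD.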

Stomach [5] = test: Biodistribution in NMRI mouse stomach assessed as radioactivity after 60 mins; assay type: ADME, organism-based; conditions: in vivo, 1 h; how it was run: as §2
Blood [6] = test: Biodistribution in NMRI mouse blood assessed as radioactivity after 60 mins; assay type: ADME, organism-based; conditions: in vivo, 1 h; how it was run: as §2
Stomach [7] = test: Biodistribution in NMRI mouse stomach assessed as radioactivity after 2 mins; assay type: ADME, organism-based; conditions: in vivo; how it was run: as §2
Blood [8] = test: Biodistribution in NMRI mouse blood assessed as radioactivity after 2 mins; assay type: ADME, organism-based; conditions: in vivo; how it was run: as §2
Intestine [9] = test: Biodistribution in NMRI mouse intestine assessed as radioactivity after 60 mins; assay type: ADME, organism-based; conditions: in vivo, 1 h; how it was run: as §2
[10] = Partition coefficient, log P in 1-octanol and phosphate buffer at pH 7.4; assay type: physicochemical; conditions: 1-octanol/phosphate buffer
How it was run: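 HPLC-isolated tracer (about 550 kBq 11C or 185 kBq 18F) partitioned between 1-octanol and 0.025 M phosphate buffer pH 7.4 (2 mL each). Vortexed 2 min at room temperature, centrifuged 1837 g for 5 min. Aliquots of both phases weighed and gamma counted. P calculated as the cpm/mL ratio after density correction; n=6.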

Liver [11] = test: Biodistribution in NMRI mouse liver assessed as radioactivity after 2 mins; assay type: ADME, organism-based; conditions: in vivo; how it was run: as §2
Mus musculus [12] = species: Mus musculus; test: Biodistribution in NMRI mouse urine assessed as radioactivity after 60 mins; assay type: ADME, organism-based; conditions: in vivo, 1 h; how it was run: as §2
Mus musculus [13] = species: Mus musculus; test: Biodistribution in NMRI mouse urine assessed as radioactivity after 2 mins; assay type: ADME, organism-based; conditions: in vivo; how it was run: as §2
Mus musculus [14] = species: Mus musculus; test: Biodistribution in NMRI mouse carcass assessed as radioactivity after 60 mins; assay type: ADME, organism-based; conditions: in vivo, 1 h; how it was run: as §2
Mus musculus [15] = species: Mus musculus; test: Biodistribution in NMRI mouse spleen + pancreas assessed as radioactivity after 2 mins; assay type: ADME, organism-based; conditions: in vivo; how it was run: as §2
Lung [16] = test: Biodistribution in NMRI mouse lungs assessed as radioactivity after 2 mins; assay type: ADME, organism-based; conditions: in vivo; how it was run: as §2
Liver [17] = test: Biodistribution in NMRI mouse liver assessed as radioactivity after 60 mins; assay type: ADME, organism-based; conditions: in vivo, 1 h; how it was run: as §2
Brain [18] = test: Biodistribution in NMRI mouse brain assessed as radioactivity after 2 mins; assay type: ADME, organism-based; conditions: in vivo; how it was run: as §2
Heart [19] = test: Biodistribution in NMRI mouse heart assessed as radioactivity after 2 mins; assay type: ADME, organism-based; conditions: in vivo; how it was run: as §2
Intestine [20] = test: Biodistribution in NMRI mouse intestine assessed as radioactivity after 2 mins; assay type: ADME, organism-based; conditions: in vivo; how it was run: as §2
Lung [21] = test: Biodistribution in NMRI mouse lungs assessed as radioactivity after 60 mins; assay type: ADME, organism-based; conditions: in vivo, 1 h; how it was run: as §2
Heart [22] = test: Biodistribution in NMRI mouse heart assessed as radioactivity after 60 mins; assay type: ADME, organism-based; conditions: in vivo, 1 h; how it was run: as §2
[23] = Drug uptake in LV-VZVTK-IP transduced 293T cells assessed as radioactivity at 1.1 MBq after 0.5 hrs; assay type: ADME, cell-based; conditions: human, hek-293t
How it was run: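 293T cells stably transduced with lentivirus carrying VZV-tk-IRES-pac (kept in 1 µg/mL puromycin), alongside untransduced control 293T cells. Plated in triplicate at 200 000 cells/well. After 24 h, fresh medium with HPLC-purified tracer added: 1.1 MBq (11C tracer, 0.5 h) or 185 kBq (18F tracer, 3 h), 37 °C. Cells washed with ice-cold PBS and lysed. Gamma counting. Uptake given as % of total radioactivity per mg protein (Bio-Rad assay).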

Kidney [24] = test: Biodistribution in NMRI mouse kidney assessed as radioactivity after 2 mins; assay type: ADME, organism-based; conditions: in vivo; how it was run: as §2
Mus musculus [25] = species: Mus musculus; test: Biodistribution in NMRI mouse spleen + pancreas assessed as radioactivity after 60 mins; assay type: ADME, organism-based; conditions: in vivo, 1 h; how it was run: as §2
Brain [26] = test: Biodistribution in NMRI mouse brain assessed as radioactivity after 60 mins; assay type: ADME, organism-based; conditions: in vivo, 1 h; how it was run: as §2
Mus musculus [27] = species: Mus musculus; test: Biodistribution in NMRI mouse carcass assessed as radioactivity after 2 mins; assay type: ADME, organism-based; conditions: in vivo; how it was run: as §2

- IC50 [1]: > 500 µM
- IC50 [2]: > 500 µM
- IC50 [3]: > 500 µM
Structure (SMILES): O=c1nc2oc(-c3cccc(OCCCCCCF)c3)cc2cn1[C@H]1C[C@H](O)[C@@H](CO)O1

- Drug uptake (Kidney [4]): 1.4 %ID
- Drug uptake (Stomach [5]): 1 %ID
- Drug uptake (Blood [6]): 0.6 %ID
- Drug uptake (Stomach [7]): 1.2 %ID
- Drug uptake (Blood [8]): 7.1 %ID
- Drug uptake (Intestine [9]): 46.7 %ID
- logD [10]: 1.3
- Drug uptake (Liver [11]): 20.3 %ID
- Drug uptake (Mus musculus [12]): 34.3 %ID
- Drug uptake (Mus musculus [13]): 1.4 %ID
- Drug uptake (Mus musculus [14]): 5.8 %ID
- Drug uptake (Mus musculus [15]): 1.5 %ID
- Drug uptake (Lung [16]): 1.2 %ID
- Drug uptake (Liver [17]): 9.9 %ID
- Drug uptake (Brain [18]): 0 %ID
- Drug uptake (Heart [19]): 0.5 %ID
- Drug uptake (Intestine [20]): 16.8 %ID
- Drug uptake (Lung [21]): 0.1 %ID
- Drug uptake (Heart [22]): 0 %ID
- Drug uptake [23]: 28.8 %ID
- Drug uptake (Kidney [24]): 22.9 %ID
- Drug uptake (Mus musculus [25]): 0.4 %ID
- Drug uptake (Brain [26]): 0 %ID
- Drug uptake (Mus musculus [27]): 29.5 %ID
Structure (SMILES): [11CH3]Oc1ccc(-c2cc3cn([C@H]4C[C@H](O)[C@@H](CO)O4)c(=O)nc3o2)cc1
